# From ChEMBL document CHEMBL4364345, “Synthesis and evaluation of 1,3,4-oxadiazole derivatives for development as broad-spectrum antibiotics” (Bioorg Med Chem, 2019)
# The source made the active and inactive calls.
# Assays:
# Enterococcus faecium [1] = experiment: Antimicrobial activity against Enterococcus faecium AUS0004 by broth microdilution method; format: functional
# How it was run: (§1)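 MICs were set by broth microdilution following EUCAST guidelines, from three independent experiments reported as values or ranges. MICs were measured only where disk-diffusion inhibition diameters were 9 mm or more.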
# Proteus mirabilis = experiment: Antimicrobial activity against Proteus mirabilis clinical isolate at 50 ug/disk incubated for 20 +/- 4 hrs by agar disk diffusion method; format: functional; conditions: read-out: DIZ
# How it was run: (§2)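 Agar disk diffusion on Mueller-Hinton agar swab-seeded from a 0.5 McFarland inoculum (about 10^8 CFU/ml). Cellulose discs got 50 μg compound (10 μl of 5 g/L in DMSO); a 10 μL DMSO disc was the control. Incubated aerobically at 35 ± 2 °C for 20 ± 4 h, then growth-inhibition diameters measured.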
# Enterococcus faecium [2] = experiment: Synergistic antimicrobial activity against Enterococcus faecium AUS0004 assessed as DIZ at 50 ug/disk incubated for 20 +/- 4 hrs in presence of erythromycin by agar disk diffusion method (reference value: 6 millimeter); format: functional; conditions: read-out: DIZ
# Bacillus subtilis = experiment: Antimicrobial activity against Bacillus subtilis clinical isolate at 50 ug/disk incubated for 20 +/- 4 hrs by agar disk diffusion method; format: functional; conditions: read-out: DIZ; how it was run: as §2
# [3] = tested on: Mycolicibacterium fortuitum; experiment: Antimicrobial activity against Mycobacterium fortuitum clinical isolate by broth microdilution method; format: functional; how it was run: as §1
# Morganella morganii = experiment: Antimicrobial activity against Morganella morganii EB6 clinical isolate at 50 ug/disk incubated for 20 +/- 4 hrs by agar disk diffusion method; format: functional; conditions: read-out: DIZ; how it was run: as §2
# Escherichia coli [4] = experiment: Antimicrobial activity against clpP-TolC deficient Escherichia coli BW25113 by agar disk diffusion method; format: functional
# MCF7 = experiment: Cytotoxicity against human MCF7 cells assessed as decrease in cell viability in MTT assay; format: cell-based
# How it was run: (§3)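 Cell viability was measured by MTT on a robotic screening platform. Residual viability was expressed as a percentage of the mean viable cells in DMSO-treated controls. Under 25-30% viability was considered cytotoxic, and IC50 values were derived.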
# Staphylococcus aureus = experiment: Antimicrobial activity against Staphylococcus aureus ATCC 29213 by broth microdilution method; format: functional; how it was run: as §1
# Listeria monocytogenes = experiment: Synergistic antimicrobial activity against Listeria monocytogenes clinical isolate assessed as DIZ at 50 ug/disk incubated for 20 +/- 4 hrs in presence of ofloxacin by agar disk diffusion method (reference value: 19 millimeter); format: functional; conditions: read-out: DIZ
# Escherichia coli [5] = experiment: Antimicrobial activity against Escherichia coli ATCC 25922 at 50 ug/disk incubated for 20 +/- 4 hrs by agar disk diffusion method; format: functional; conditions: read-out: DIZ; how it was run: as §2
# Enterococcus faecalis [6] = experiment: Synergistic antimicrobial activity against Enterococcus faecalis ATCC 29212 assessed as DIZ at 50 ug/disk incubated for 20 +/- 4 hrs in presence of streptomycin by agar disk diffusion method (reference value: 18 millimeter); format: functional; conditions: read-out: DIZ
# [7] = tested on: Mycobacteroides abscessus; experiment: Antimicrobial activity against Mycobacterium abscessus clinical isolate at 50 ug/disk incubated for 4 days by agar disk diffusion method; format: functional; conditions: 96 h, read-out: DIZ
# How it was run: (§4)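 On MH agar with 5% horse blood, a 0.5 McFarland inoculum was swabbed and discs with 50 μg compound (from 5 g/L in DMSO) were laid down, alongside a DMSO control disc. Incubation was humid and aerobic at 35 ± 2 °C for 4 days, then growth-inhibition diameters were measured.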
# Huh-7 = experiment: Cytotoxicity against human HuH7 cells assessed as decrease in cell viability in MTT assay; format: cell-based; how it was run: as §3
# Bacteroides fragilis [8] = experiment: Antimicrobial activity against Bacteroides fragilis ATCC 25285 by broth microdilution method; format: functional; how it was run: as §1
# Caco-2 = experiment: Cytotoxicity against human Caco2 cells assessed as decrease in cell viability in MTT assay; format: cell-based; how it was run: as §3
# Enterococcus faecalis [9] = experiment: Antimicrobial activity against Enterococcus faecalis ATCC 29212 at 50 ug/disk incubated for 20 +/- 4 hrs by agar disk diffusion method; format: functional; conditions: read-out: DIZ; how it was run: as §2
# MDA-MB-231 = experiment: Cytotoxicity against human MDA-MB-231 cells assessed as decrease in cell viability in MTT assay; format: cell-based; how it was run: as §3
# Escherichia coli [10] = experiment: Antimicrobial activity against Escherichia coli BW25113 by broth microdilution method; format: functional
# How it was run: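 MIC by broth microdilution per EUCAST guidelines, in E. coli BW25113 and its previously described deletion derivative.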
# PC-3 = experiment: Cytotoxicity against human PC3 cells assessed as decrease in cell viability in MTT assay; format: cell-based; how it was run: as §3
# Enterococcus faecalis [11] = experiment: Synergistic antimicrobial activity against Enterococcus faecalis ATCC 29212 assessed as DIZ at 50 ug/disk incubated for 20 +/- 4 hrs in presence of rifampicin by agar disk diffusion method (reference value: 20 millimeter); format: functional; conditions: read-out: DIZ
# Enterococcus faecalis [12] = experiment: Antimicrobial activity against Enterococcus faecalis ATCC 29212 by broth microdilution method; format: functional; how it was run: as §1
# Enterococcus faecalis [13] = experiment: Synergistic antimicrobial activity against Enterococcus faecalis ATCC 29212 assessed as DIZ at 50 ug/disk incubated for 20 +/- 4 hrs in presence of gentamicin by agar disk diffusion method (reference value: 13 millimeter); format: functional; conditions: read-out: DIZ
# Escherichia coli [14] = experiment: Antimicrobial activity against ssrA-TolC deficient Escherichia coli BW25113 by agar disk diffusion method; format: functional
# [15] = tested on: Mycolicibacterium fortuitum; experiment: Antimicrobial activity against Mycobacterium fortuitum clinical isolate at 50 ug/disk incubated for 4 days by agar disk diffusion method; format: functional; conditions: 96 h, read-out: DIZ; how it was run: as §4
# [16] = tested on: Staphylococcus epidermidis; experiment: Antimicrobial activity against Staphylococcus epidermidis clinical isolate at 50 ug/disk incubated for 20 +/- 4 hrs by agar disk diffusion method; format: functional; conditions: read-out: DIZ; how it was run: as §2
# Bacteroides fragilis [17] = experiment: Antimicrobial activity against Bacteroides fragilis ATCC 25285 at 50 ug/disk incubated for 20 +/- 4 hrs by agar disk diffusion method; format: functional; conditions: read-out: DIZ
# How it was run: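 Anaerobic disk diffusion: MH agar + 5% horse blood seeded from a 0.5 McFarland swab, with discs of 50 μg compound (10 μl of 5 g/L DMSO solution) and a DMSO control disc. Kept at 35 ± 2 °C under anaerobic conditions for 20 ± 4 h; inhibition diameters recorded.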
# Streptococcus pyogenes = experiment: Antimicrobial activity against Streptococcus pyogenes clinical isolate by broth microdilution method; format: functional; how it was run: as §1
# HCT-116 = experiment: Cytotoxicity against human HCT116 cells assessed as decrease in cell viability in MTT assay; format: cell-based; how it was run: as §3
# Klebsiella pneumoniae = experiment: Antimicrobial activity against Klebsiella pneumoniae clinical isolate at 50 ug/disk incubated for 20 +/- 4 hrs by agar disk diffusion method; format: functional; conditions: read-out: DIZ; how it was run: as §2
# Clostridium perfringens = experiment: Antimicrobial activity against Clostridium perfringens clinical isolate at 50 ug/disk incubated for 20 +/- 4 hrs by agar disk diffusion method; format: functional; conditions: read-out: DIZ
# How it was run: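 Agar disk diffusion on MH agar with 5% horse blood (MHF), surface-seeded by swab from a 0.5 McFarland inoculum (about 10^8 CFU/ml). Cellulose discs received 10 μl of a 5 g/L DMSO solution (50 μg). A DMSO-only disc served as control. Anaerobic incubation at 35 ± 2 °C for 20 ± 4 h; growth-inhibition diameter measured in mm.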
# Escherichia coli [18] = experiment: Antimicrobial activity against arfA-arfB TolC deficient Escherichia coli BW25113 by agar disk diffusion method; format: functional
# Acinetobacter baumannii = experiment: Antimicrobial activity against Acinetobacter baumannii clinical isolate at 50 ug/disk incubated for 20 +/- 4 hrs by agar disk diffusion method; format: functional; conditions: read-out: DIZ; how it was run: as §2
# Enterococcus faecium [19] = experiment: Synergistic antimicrobial activity against Enterococcus faecium AUS0004 assessed as DIZ at 50 ug/disk incubated for 20 +/- 4 hrs in presence of rifampicin by agar disk diffusion method (reference value: 10 millimeter); format: functional; conditions: read-out: DIZ
# Escherichia coli [20] = experiment: Bactericidal activity against TolC deficient Escherichia coli BW25113 by broth microdilution method; format: functional
compound,measurement,setting,value
O=C(Nc1ncc(-c2ccc(F)cc2)o1)c1ccc(Cl)cc1,MIC,Enterococcus faecium [1],1 to 4 µg/mL
same,zone of inhibition at 50 µg/disc,Proteus mirabilis,6 mm
same,zone of inhibition at 50 µg/disc,Enterococcus faecium [2],12 mm
same,zone of inhibition at 50 µg/disc,Bacillus subtilis,15 mm
same,MIC,[3],32 to 64 µg/mL
same,zone of inhibition at 50 µg/disc,Morganella morganii,6 mm
same,diameter of the inhibition zone (DIZ),Escherichia coli [4],13.3 mm
same,IC50,MCF7,4 µM
same,MIC,Staphylococcus aureus,0.5 to 4 µg/mL
same,zone of inhibition at 50 µg/disc,Listeria monocytogenes,15 mm
same,zone of inhibition at 50 µg/disc,Escherichia coli [5],8 mm
same,zone of inhibition at 50 µg/disc,Enterococcus faecalis [6],19 mm
same,zone of inhibition at 50 µg/disc,[7],7 mm
same,IC50,Huh-7,3 µM
same,MIC,Bacteroides fragilis [8],inactive
same,IC50,Caco-2,3 µM
same,zone of inhibition at 50 µg/disc,Enterococcus faecalis [9],11 mm
same,IC50,MDA-MB-231,5 µM
same,MIC,Escherichia coli [10],> 128 µM
same,IC50,PC-3,2 µM
same,zone of inhibition at 50 µg/disc,Enterococcus faecalis [11],20 mm
same,MIC,Enterococcus faecalis [12],2 to 16 µg/mL
same,zone of inhibition at 50 µg/disc,Enterococcus faecalis [13],16 mm
same,diameter of the inhibition zone (DIZ),Escherichia coli [14],13 mm
same,zone of inhibition at 50 µg/disc,[15],12 mm
same,zone of inhibition at 50 µg/disc,[16],18 mm
same,zone of inhibition at 50 µg/disc,Bacteroides fragilis [17],8 mm
same,MIC,Streptococcus pyogenes,32 to 64 µg/mL
same,IC50,HCT-116,2 µM
same,zone of inhibition at 50 µg/disc,Klebsiella pneumoniae,6 mm
same,zone of inhibition at 50 µg/disc,Clostridium perfringens,6 mm
same,diameter of the inhibition zone (DIZ),Escherichia coli [18],14 mm
same,zone of inhibition at 50 µg/disc,Acinetobacter baumannii,6 mm
same,zone of inhibition at 50 µg/disc,Enterococcus faecium [19],15 mm
O=C(Nc1nnc(-c2ccc(C(F)(F)F)cc2)o1)c1cccc(Cl)c1,MIC,Enterococcus faecium [1],0.0625 to 0.25 µg/mL
same,zone of inhibition at 50 µg/disc,Proteus mirabilis,6 mm
same,zone of inhibition at 50 µg/disc,Enterococcus faecium [2],22 mm
same,MBC,Escherichia coli [20],16 µM
same,zone of inhibition at 50 µg/disc,Bacillus subtilis,24 mm
same,MIC,[3],16 to 32 µg/mL
same,zone of inhibition at 50 µg/disc,Morganella morganii,6 mm
same,diameter of the inhibition zone (DIZ),Escherichia coli [4],22.3 mm
same,IC50,MCF7,15 µM
same,MIC,Staphylococcus aureus,2 µg/mL
same,zone of inhibition at 50 µg/disc,Listeria monocytogenes,29 mm
same,zone of inhibition at 50 µg/disc,Escherichia coli [5],6 mm
same,zone of inhibition at 50 µg/disc,Enterococcus faecalis [6],24 mm
same,zone of inhibition at 50 µg/disc,[7],9 mm
same,IC50,Huh-7,20 µM
same,MIC,Bacteroides fragilis [8],1 to 2 µg/mL
same,IC50,Caco-2,11 µM
same,zone of inhibition at 50 µg/disc,Enterococcus faecalis [9],20 mm
same,IC50,MDA-MB-231,23 µM
same,MIC,Escherichia coli [10],> 128 µM
same,IC50,PC-3,17 µM
same,zone of inhibition at 50 µg/disc,Enterococcus faecalis [11],23 mm
same,MIC,Enterococcus faecalis [12],0.125 to 1 µg/mL
same,zone of inhibition at 50 µg/disc,Enterococcus faecalis [13],23 mm
same,diameter of the inhibition zone (DIZ),Escherichia coli [14],22.3 mm
same,zone of inhibition at 50 µg/disc,[15],23 mm
same,zone of inhibition at 50 µg/disc,[16],27 mm
same,zone of inhibition at 50 µg/disc,Bacteroides fragilis [17],11 mm
same,MIC,Streptococcus pyogenes,4 to 32 µg/mL
same,IC50,HCT-116,10 µM
same,zone of inhibition at 50 µg/disc,Klebsiella pneumoniae,6 mm
same,zone of inhibition at 50 µg/disc,Clostridium perfringens,11 mm
same,diameter of the inhibition zone (DIZ),Escherichia coli [18],22.6 mm
same,zone of inhibition at 50 µg/disc,Acinetobacter baumannii,6 mm
same,zone of inhibition at 50 µg/disc,Enterococcus faecium [19],26 mm
